Experimental findings from PubChem BioAssay are described below.

The inhibition is the change of the read-out against control, counted positive when it falls.

The source made the active and inactive calls.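 How the source made its calls, unless noted: active means NADPH fluorescence slope more negative than the mean of all samples by about 3 SD, 99.7% confidence; inactive means the rest.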

Assay [1] in a line: inhibitors of TNFa-induced NFkB p65 translocation, primary screen, imaging, HUVEC, MLSMR starter and 10KST1 sets (AID 438;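 active means inhibition above 20% together with a positive visual image hit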;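 further: compound added about 3h40 before a 20 min TNFalpha stimulation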;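 on inhibition: signal is the nuclear over cytoplasmic p65 intensity ratio per well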). To be noted: HUVEC TNFa-induced p65 nuclear translocation; cell count: measured here: nuclei count (cytotoxicity indicator), at 2.08 µM; inhibition: at 2 µM, stronger effect = higher value, 0% TNFa-plus-vehicle, 100% no-TNFa wells.
The nature of assay [2]: endothelial E-selectin expression blockers – imaging, HUVEC, immunofluorescence, MLSMR starter and 10KST1 sets, primary screen (AID 487;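 active means visually confirmed hit in the image check and inhibition above 20%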;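 on inhibition: signal is fraction of cell area covered by stained E-selectin grains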;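 on nuclei count: 100% = median nuclei count of all wells on the same plate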). To be noted: HUVEC TNFalpha-induced E-selectin immunofluorescence imaging, at 2 µM; inhibition: stronger effect = higher value; nuclei count: measured here: cell number, toxicity.
A short description of assay [3]: Primary imaging screen for DUSP6 inhibitors that restore phospho-Erk in transfected HeLa cells, chemical complementation (AID 609;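 active means compounds giving at least 50% inhibition in the cell-based MKP-3 phosphatase rescue imaging test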;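 on inhibition: phospho-Erk level distribution per well compared with pooled transfected vehicle control wells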). The following applies: HeLa MKP-3 transfected, phospho-Erk imaging KS statistic, at 10 µM, cells stimulated with TPA for 15 min.
The target in assay [4] is Dual specificity protein phosphatase 6 (Homo sapiens) (UniProt Q16828). Described as above. The following applies: HeLa MKP-3 transfected, phospho-Erk imaging KS statistic; at 10 µM; stronger effect = higher value; cells stimulated with TPA for 15 min.
Chain of Dual specificity protein phosphatase 6 (Homo sapiens) (Q16828 whole entry, looked up): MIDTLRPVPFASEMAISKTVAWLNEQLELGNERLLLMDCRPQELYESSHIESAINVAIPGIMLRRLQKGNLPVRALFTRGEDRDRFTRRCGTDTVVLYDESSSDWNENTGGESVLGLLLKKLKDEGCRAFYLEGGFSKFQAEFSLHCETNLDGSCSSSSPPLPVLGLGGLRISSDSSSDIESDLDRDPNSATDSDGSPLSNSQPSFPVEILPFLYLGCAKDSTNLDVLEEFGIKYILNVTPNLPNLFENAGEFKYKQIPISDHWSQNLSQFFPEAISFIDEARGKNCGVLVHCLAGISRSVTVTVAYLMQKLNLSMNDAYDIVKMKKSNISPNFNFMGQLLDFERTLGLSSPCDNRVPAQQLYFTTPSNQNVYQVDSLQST
Assay [5] deals with Voltage-gated potassium channel subunit beta-2 (Rattus norvegicus) (UniProt P62483). Put plainly: inhibitors of rat Kvbeta2 reductase activity – biochemical, NADPH fluorescence, primary screen (AID 622;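 active means fluorescence slope higher than the sample average by over 3 SD, cut at about -0.22 in these data, passing the limit was not always enough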;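 further: slope of raw intensity against log time taken from 70 to 1610 s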). To be noted: recombinant KvBeta, 4-cyanobenzaldehyde reduction, at 10 µM, stronger effect = higher value.
Chain of Voltage-gated potassium channel subunit beta-2 (Rattus norvegicus) (P62483 whole entry, looked up): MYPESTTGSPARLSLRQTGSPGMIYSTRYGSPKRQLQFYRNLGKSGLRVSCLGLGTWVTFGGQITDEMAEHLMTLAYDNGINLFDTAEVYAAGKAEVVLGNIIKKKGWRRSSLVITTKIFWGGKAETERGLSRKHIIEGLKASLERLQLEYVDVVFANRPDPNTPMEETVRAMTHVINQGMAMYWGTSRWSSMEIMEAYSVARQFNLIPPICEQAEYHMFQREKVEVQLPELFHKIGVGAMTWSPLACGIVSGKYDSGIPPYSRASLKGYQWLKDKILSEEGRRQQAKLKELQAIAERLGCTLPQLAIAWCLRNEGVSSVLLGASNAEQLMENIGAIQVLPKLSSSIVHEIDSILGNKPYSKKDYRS
For assay [6] the target is unchanged. Nature of the assay: enhancers of rat Kvbeta2 NADPH turnover – biochemical, NADPH fluorescence, primary screen (AID 623).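 Further: fluorescence intensity change per second fitted from 20 to 320 s.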 The following applies: Recombinant KvBeta, NADPH fluorescence decrease slope, 10 min; at 10 µM; stronger effect = lower value.
For assay [7], the target named is Muscarinic acetylcholine receptor M4 (Homo sapiens) (UniProt P08173). Put plainly: M4-linked GIRK flux change, two-sided – cell-based, HEK293 M4/GIRK, thallium flux, BTC-AM, M4 allosteric agonist project, primary screen (AID 625;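 active means fluorescence slope after compound addition differing from the mean of all tested samples at 99.7% confidence, mostly higher but some lower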;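 further: thallium influx through GIRK channels coupled to M4 in HEK293 cells with BTC-AM dye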). The following applies: at 10 µM, actives lie on both sides. The essentials:
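assay system = HEK293 cells with M4 receptor and GIRK channels | medium = pH 7.3 thallium assay buffer | doses = 10 µM final, single point | timing = cells overnight at 37 °C, BTC-AM loading 1 h, reads 2 min total | signal = BTC-AM fluorescence, 1 Hz kinetic reads | read-out = post-addition slope, 15–24 s, of baseline-normalized fluorescence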

Assay [8] is described as follows: inhibitors of larval lipid processing in zebrafish, primary screen, whole organism, PED6 fluorescence, gall bladder and intestine (AID 686;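 active means a full or partial loss of lipid-probe fluorescence in the fish gall bladder, intestine or both, judged by eye; inactive means no fluorescence loss, or compound toxic to the fish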;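 further: larvae 5 to 7 days old with five fish per well; signal comes from phospholipase A2 cleavage of quenched PED6 carried via bile; overnight exposure to compound and PED6 before scoring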). To be noted: Zebrafish larvae PED6 lipid processing, fluorescence scoring; screened at 20 µM (by protocol). The essentials: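 Also added: quenched phospholipase substrate PED6, 100 nM final, ingested by larvae; System: zebrafish larvae, 5-7 d; Quantity: 5 larvae per well; Compound: 20 µM single dose; Schedule: overnight compound and PED6 incubation; Read-out: visual per-well fluorescence inhibition score; Measured by: By-eye fluorescence microscopy; Medium: E3.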

Assay [9] is described as follows: loss of swimming-algae plug formation – whole organism, Chlamydomonas reinhardtii, WT vs cilia-less mutant, absorbance, 96-well, primary screen (AID 463189;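 active means inhibition at or above 50% relative to wild type and mutant plate controls; inactive means inhibition below 50%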;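 further: 0% = wild type cc124 cells in DMSO and 100% = ciliumless bld1 mutant cells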). To be noted: Chlamydomonas reinhardtii gravitaxis, OD600 absorbance, 2 days; at 10 µM; stronger effect = higher value.
Where [10] appears, read: measured here: cell density z-score.
[11] abbreviates: measured here: nuclear c-Myc green intensity z-score.
[12] abbreviates: measured here: nuclear pErk red intensity z-score, stronger effect = higher value.

Chain of Muscarinic acetylcholine receptor M4 (Homo sapiens) (P08173 whole entry, looked up): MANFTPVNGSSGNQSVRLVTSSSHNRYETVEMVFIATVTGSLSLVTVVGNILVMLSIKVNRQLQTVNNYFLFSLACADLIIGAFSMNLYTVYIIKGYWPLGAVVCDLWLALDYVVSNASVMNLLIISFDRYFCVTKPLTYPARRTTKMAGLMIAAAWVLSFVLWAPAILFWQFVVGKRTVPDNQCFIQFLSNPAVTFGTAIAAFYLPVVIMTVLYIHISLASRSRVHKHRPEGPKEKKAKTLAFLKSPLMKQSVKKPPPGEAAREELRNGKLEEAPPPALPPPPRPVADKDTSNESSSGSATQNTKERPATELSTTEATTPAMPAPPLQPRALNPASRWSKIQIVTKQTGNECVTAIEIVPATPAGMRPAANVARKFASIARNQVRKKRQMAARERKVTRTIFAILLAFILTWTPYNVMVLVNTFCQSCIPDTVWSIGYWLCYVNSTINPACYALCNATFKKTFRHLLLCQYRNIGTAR

Take `Cc1nc2c(o1)CCc1ccccc1C2N1CCN(C)CC1` (stereo unspecified): the cell count in assay [1] was 557. Moreover, the inhibition in assay [1] is 1.3% (inactive); in assay [2] it was -37.3% (inactive); in [4], 17.8% (inactive); in assay [9], 29.5% (inactive). This compound also yielded a nuclei count in [2] of 103%. The results for the z-score in [3] (setting [10]), in [3] (setting [11]) and in assay [3] (setting [12]) were 0.777, -1.51 and 1.56, respectively. Further, the fluorescence slope in [5] is -0.412 (inactive); in assay [7], 0.00552 (inactive). Moreover, the NADPH fluorescence slope in [6] was -3.4e-05 (inactive). For the same compound, the compound was classed as inactive in assay [8].

With `COc1ccccc1-c1nnc2n1N=C(c1ccc(O)c(O)c1)CS2`, the cell count in assay [1] is 485. Further, the inhibition in assay [1] is 50.9% (active); in [2] it was -490% (inactive); in [4] it was -6.48% (inactive); in assay [9], -2.32% (inactive). For the same compound, the nuclei count in assay [2] was determined as 70.4%. For the same compound, the z-score in [3] (setting [10]) is 1.36; in assay [3] (setting [11]), -1.29; in assay [3] (setting [12]) it was -0.603. For the same compound, the fluorescence slope in assay [5] is -0.429 (inactive); in [7], 0.00474 (inactive). Also, the NADPH fluorescence slope in assay [6] is -1.7e-05 (inactive). Besides, in assay [8], the compound was called inactive.

Regarding `CC1(C)Cc2ccccc2-c2c1c(=O)n(-c1ccccc1)c1nnnn21`, in assay [1], the cell count was determined as 624. The inhibition in assay [1] was 8.6% (inactive); in assay [2], -45% (inactive); in assay [4] it was 4.72% (inactive); in assay [9], 13.9% (inactive). Besides, the nuclei count in assay [2] was 92.5%. Moreover, the z-score in assay [3] (setting [10]) was 0.648; in assay [3] (setting [11]), -0.29; in assay [3] (setting [12]), -0.398. Also, the fluorescence slope in assay [5] was -0.51 (inactive); in assay [7], 0.00444 (inactive). The NADPH fluorescence slope in [6] was -1.7e-05 (inactive). Further, the compound was called inactive in assay [8].

Take `CC(NC(=O)CSc1nnc(COc2ccccc2)o1)c1ccccc1` (stereo unspecified): in assay [1], the cell count amounted to 397. For the same compound, the inhibition in assay [1] was 1.7% (inactive); in assay [2], -35.2% (inactive); in assay [4], -6.86% (inactive); in assay [9], 5.02% (inactive). The same compound came in with a nuclei count in [2] of 134%. Besides, the figures for the z-score in [3] (setting [10]), in assay [3] (setting [11]) and in [3] (setting [12]) were -0.868, 0.275 and 1.84, respectively. In addition, the fluorescence slope in assay [5] is -0.453 (inactive); in [7], 0.00476 (inactive). The NADPH fluorescence slope in assay [6] was -0.000143 (inactive). Further, the result in assay [8] was inactive.

Regarding `Cn1c(NCc2cccnc2)nc2c1c(=O)n(Cc1ccccc1F)c(=O)n2C`, the cell count in assay [1] came out at 696. The inhibition was 3% (inactive) in [1], -201% (inactive) in [2], 11.9% (inactive) in assay [4] and 18.1% (inactive) in [9]. For the same compound, in assay [2], the nuclei count amounted to 167%. Moreover, the z-score in assay [3] (setting [10]) was 0.699; in [3] (setting [11]), -0.869; in assay [3] (setting [12]), 1.16. Besides, the fluorescence slope in assay [5] was -0.51 (inactive); in assay [7] it was 0.00566 (inactive). Also, in assay [6], the NADPH fluorescence slope is -6e-05 (inactive). Also, the compound was called inactive in assay [8].

As to `Cn1c(=O)c2c(nc(NCc3ccc4c(c3)OCO4)n2Cc2ccccc2Cl)n(C)c1=O`, the cell count in assay [1] came to 634. In addition, the inhibition is -6% (inactive) in assay [1], -29.1% (inactive) in assay [2], -2.09% (inactive) in assay [4] and -8.68% (inactive) in assay [9]. In addition, in assay [2], the nuclei count amounted to 104%. In addition, the z-score stood at 0.0435 in [3] (setting [10]), 2.04 in assay [3] (setting [11]) and 0.82 in [3] (setting [12]). The values for the fluorescence slope in [5] and in assay [7] were -0.41 (inactive) and 0.00449 (inactive), respectively. Besides, the NADPH fluorescence slope in assay [6] is -9.6e-06 (inactive). In addition, the compound was classed as inactive in assay [8].

On to `Cc1cc(N2C(=O)C(=O)/C(=C(/O)c3ccc(F)cc3)C2c2cccc(Br)c2)no1` (stereo unspecified), for which the cell count in assay [1] was 478. The inhibition is 2.6% (inactive) in [1], 2.7% (inactive) in assay [2], 1.04% (inactive) in assay [4] and 15.6% (inactive) in [9]. This compound also came in with a nuclei count in assay [2] of 145%. Also, the z-score in assay [3] (setting [10]) amounted to 0.015; in assay [3] (setting [11]), 0.305; in assay [3] (setting [12]) it was 1.03. In addition, the fluorescence slope in assay [5] was -0.439 (inactive); in assay [7], 0.00551 (inactive). In addition, the NADPH fluorescence slope in assay [6] is -4.6e-05 (inactive). The compound was classed as inactive in assay [8].

Regarding `CCOC(=O)CSc1nnc2n(Cc3ccccc3)c(=O)c3c4c(sc3n12)CCC4`, the cell count in assay [1] is 364. For the same compound, the inhibition in assay [1] was 0.8% (inactive); in [2] it was 49.8% (inactive); in [4] it was 13.4% (inactive); in [9], 0.799% (inactive). The compound further displayed a nuclei count in [2] of 168%. Besides, the results for the z-score in assay [3] (setting [10]), in [3] (setting [11]) and in [3] (setting [12]) were -0.465, -0.253 and 1.89, respectively. Besides, the fluorescence slope in assay [5] is -0.428 (inactive); in assay [7], 0.00471 (inactive). The NADPH fluorescence slope in assay [6] is -0.000132 (inactive). In addition, the outcome in assay [8] was “active; weak signal in gallbladder and intestine”.

Consider `CC1N(O)C(c2ccc(Cl)cc2Cl)N(O)C1(C)C` (stereo unspecified), for which the cell count in [1] was determined as 482. For the same compound, the inhibition in assay [1] was 1.9% (inactive); in assay [2], -3.5% (inactive); in assay [4], 7.93% (inactive); in assay [9], 43.1% (inactive). Besides, the nuclei count in [2] was 94.1%. The z-score in [3] (setting [10]) was -0.283; in assay [3] (setting [11]), -1.5; in assay [3] (setting [12]) it was 1.54. Moreover, the fluorescence slope in assay [5] was -0.347 (inactive); in [7] it was 0.00632 (inactive). Further, the NADPH fluorescence slope in assay [6] was 9.2e-07 (inactive). Besides, the compound was classed as inactive in assay [8].

Take `CCN(CC)c1ccc(C2Nc3cccc4cccc(c34)N2)c(O)c1`: in assay [1], the cell count amounted to 571. The inhibition is 2.2% (inactive) in assay [1], -102% (inactive) in [2], -0.584% (inactive) in assay [4] and 40% (inactive) in assay [9]. The nuclei count in assay [2] is 134%. The z-score in assay [3] (setting [10]) is 0.205; in assay [3] (setting [11]), -0.845; in assay [3] (setting [12]), -0.409. Moreover, the fluorescence slope in [5] is -0.397 (inactive); in assay [7], 0.00286 (inactive). The NADPH fluorescence slope in assay [6] was -7.3e-05 (inactive). For the same compound, the outcome in [8] was “active; no signal in gallbladder and intestine”.

Regarding `C=CCOC(=O)C1=C(C)NC(SCC(=O)Nc2ccc(C)c(Cl)c2)=C(C#N)C1c1ccco1` (stereo unspecified), in [1], the cell count came out at 654. Also, the inhibition in [1] is -12.4% (inactive); in [2], -141% (inactive); in assay [4], 10.1% (inactive); in [9], 6.54% (inactive). Besides, in [2], the nuclei count was determined as 165%. The z-score in assay [3] (setting [10]) was 0.0936; in assay [3] (setting [11]) it was -0.359; in assay [3] (setting [12]), 0.4. The fluorescence slope in assay [5] is -0.465 (inactive); in [7], 0.00959 (inactive). The NADPH fluorescence slope in assay [6] is -2.6e-05 (inactive). Moreover, the call in [8] was inactive.

Turning to `CCOC(=O)c1[nH]c2ccccc2c1N=CN(CC)CC`, the cell count in assay [1] worked out at 684. Also, the inhibition in assay [1] is 0.2% (inactive); in assay [2], -230% (inactive); in [4], 1.9e-07% (inactive); in assay [9], -14.4% (inactive). The compound further registered a nuclei count in assay [2] of 160%. Besides, the values for the z-score in [3] (setting [10]), in [3] (setting [11]) and in assay [3] (setting [12]) were -0.555, 0.832 and 0.765, respectively. Further, the fluorescence slope in [5] was -0.472 (inactive); in assay [7], 0.00609 (inactive). The NADPH fluorescence slope in assay [6] was -5.6e-05 (inactive). In addition, in assay [8], the compound was classed as inactive.
